From ChEMBL document CHEMBL3808334, “Synthesis and in vitro evaluation of novel triazine analogues as anticancer agents and their interaction studies with bovine serum albumin” (Eur J Med Chem, 2016)

Tests used:
Format in all cases: functional
[1] = Growth inhibition of human RPMI8226 cells incubated for 48 hrs by sulforhodamine B assay; settings: RPMI-8226, 48 h
How it was run: (§1)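 Cells were plated at 5,000–40,000 per well according to doubling time and preincubated 24 h at 37 °C in 5% CO2; time-zero plates were then TCA-fixed. Five concentrations (10-fold or ½-log dilutions, DMSO stock) were incubated 48 h. Cells were TCA-fixed, stained with 0.4% SRB and read at 515 nm. GI50 was taken where [(Ti−Tz)/(C−Tz)]×100 = 50.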

[2] = Growth inhibition of human COLO205 cells incubated for 48 hrs by sulforhodamine B assay; settings: COLO 205, 48 h
How it was run: (§2)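 Cells seeded at 5,000–40,000/well according to doubling time and preincubated 24 h at 37 °C, 5% CO2. Time-zero plates were TCA-fixed. DMSO concentrate was diluted in medium with 50 µg/ml gentamicin to give five concentrations (10-fold or ½ log steps), then exposed 48 h. Cells were TCA-fixed, stained with 0.4% SRB and read at 515 nm. Percent growth was taken against time-zero and control; GI50, TGI and LC50 derived.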

[3] = Growth inhibition of human SNB75 cells incubated for 48 hrs by sulforhodamine B assay; settings: SNB-75, 48 h; how it was run: as §1
[4] = Growth inhibition of human RXF393 cells incubated for 48 hrs by sulforhodamine B assay; settings: RXF 393, 48 h; how it was run: as §1
[5] = tested on: NCI-H23; assay: Growth inhibition of human NCI-H23 cells assessed as cell growth at 10^-7 M incubated for 48 hrs by sulforhodamine B assay; settings: NCI-H23, 48 h, read-out: Activity
[6] = tested on: NCI-H23; assay: Growth inhibition of human NCI-H23 cells assessed as cell growth at 10^-4 M incubated for 48 hrs by sulforhodamine B assay; settings: NCI-H23, 48 h, read-out: Activity
[7] = Growth inhibition of human SKOV3 cells assessed as cell growth at 10 uM incubated for 48 hrs by sulforhodamine B assay; settings: SK-OV-3, 48 h, read-out: Activity
[8] = tested on: K562; assay: Growth inhibition of human K562 cells assessed as cell growth at 10^-8 M incubated for 48 hrs by sulforhodamine B assay; settings: K562, 48 h, read-out: Activity
[9] = Growth inhibition of human RPMI8226 cells assessed as cell growth at 10^-8 M incubated for 48 hrs by sulforhodamine B assay; settings: RPMI-8226, 48 h, read-out: Activity
[10] = tested on: A549; assay: Growth inhibition of human A549/ATCC cells assessed as cell growth at 10^-8 M incubated for 48 hrs by sulforhodamine B assay; settings: A549, 48 h, read-out: Activity
How it was run: (§3)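 Five-dose assay: five concentrations from 10-fold or ½-log serial dilutions. Cells are plated at 5,000–40,000 per well according to doubling time, grown 24 h, then exposed 48 h at 37 °C, 5% CO₂. Fixed with cold 50% TCA (final addition) for 60 min at 4 °C and stained with 0.4% SRB in 1% acetic acid. Bound dye is solubilized in 10 mM Tris base and read at 515 nm. GI₅₀ is where [(Ti−Tz)/(C−Tz)]×100 = 50, with a time-zero plate as Tz.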

[11] = tested on: A549; assay: Growth inhibition of human A549/ATCC cells assessed as cell growth at 10^-6 M incubated for 48 hrs by sulforhodamine B assay; settings: A549, 48 h, read-out: Activity; how it was run: as §3
[12] = tested on: NCI-H322M; assay: Growth inhibition of human NCI-H322M cells assessed as cell growth at 10^-6 M incubated for 48 hrs by sulforhodamine B assay; settings: read-out: Activity
[13] = Growth inhibition of human COLO205 cells assessed as cell growth at 10^-5 M incubated for 48 hrs by sulforhodamine B assay; settings: COLO 205, 48 h, read-out: Activity; how it was run: as §2
[14] = read-out: LC50 (the source's name)
[15] = read-out: pLC50 (the source's name) (converted)

## c1ccc(-c2nc(Nc3ccc(-c4nc5ccccc5[nH]4)cc3)nc(N3CCOCC3)n2)cc1
[1]; read-out: GI50
  GI50: 1110 nM
[1]; [14]
  CC50: > 100 µM
[1]; read-out: TGI
  TGI: 4.23 µM
[1]; read-out: pGI50 (converted)
  GI50: 1120 nM
[1]; [15]
  CC50: > 100 µM
[1]; read-out: pTGI (converted)
  TGI: 4.27 µM
[2]; read-out: GI50
  GI50: 1410 nM
[2]; read-out: LC50
  LC50: 6.92 µM
[2]; read-out: TGI
  TGI: 3.13 µM
[2]; read-out: pGI50 (converted)
  GI50: 1410 nM
[2]; read-out: pLC50 (converted)
  LC50: 6.92 µM
[2]; read-out: pTGI (converted)
  TGI: 3.16 µM
[3]; read-out: GI50
  GI50: 1640 nM
[3]; [14]
  CC50: 6.07 µM
[3]; read-out: TGI
  TGI: 3.15 µM
[3]; read-out: pGI50 (converted)
  GI50: 1620 nM
[3]; [15]
  CC50: 6.03 µM
[3]; read-out: pTGI (converted)
  TGI: 3.16 µM
[4]; read-out: GI50
  GI50: 501 nM
[4]; [14]
  CC50: 7.24 µM
[4]; read-out: TGI
  TGI: 2120 nM
[4]; read-out: pGI50 (converted)
  GI50: 501 nM
[4]; [15]
  CC50: 7.24 µM
[4]; read-out: pTGI (converted)
  TGI: 2140 nM
[5]
  growth at 0.1 µM: 95%
[6]
  growth at 100 µM: -51%
[7]
  growth at 10 µM: -30.3%
[8]
  growth at 0.01 µM: 86%
[9]
  growth at 0.01 µM: 100%
[10]
  growth at 0.01 µM: 103%
[11]
  growth at 1 µM: 96%
[12]
  growth at 1 µM: 86%
[13]
  growth at 10 µM: -73%

## Fc1ccc(-c2nc(Nc3ccc(-c4nc5ccccc5[nH]4)cc3)nc(N3CCOCC3)n2)cc1
[1]; read-out: GI50
  GI50: 1930 nM
[1]; [14]
  CC50: > 100 µM
[1]; read-out: TGI
  TGI: 6.54 µM
[1]; read-out: pGI50 (converted)
  GI50: 1950 nM
[1]; [15]
  CC50: > 100 µM
[1]; read-out: pTGI (converted)
  TGI: 6.61 µM
[2]; read-out: GI50
  GI50: 1920 nM
[2]; read-out: LC50
  LC50: 9.23 µM
[2]; read-out: TGI
  TGI: 4.21 µM
[2]; read-out: pGI50 (converted)
  GI50: 1910 nM
[2]; read-out: pLC50 (converted)
  LC50: 9.33 µM
[2]; read-out: pTGI (converted)
  TGI: 4.17 µM
[3]; read-out: GI50
  GI50: 1800 nM
[3]; [14]
  CC50: > 100 µM
[3]; read-out: TGI
  TGI: 10.5 µM
[3]; read-out: pGI50 (converted)
  GI50: 1820 nM
[3]; [15]
  CC50: > 100 µM
[3]; read-out: pTGI (converted)
  TGI: 10.5 µM
[4]; read-out: GI50
  GI50: 459 nM
[4]; [14]
  CC50: > 100 µM
[4]; read-out: TGI
  TGI: 2510 nM
[4]; read-out: pGI50 (converted)
  GI50: 457 nM
[4]; [15]
  CC50: > 100 µM
[4]; read-out: pTGI (converted)
  TGI: 2510 nM
[5]
  growth at 0.1 µM: 91%
[6]
  growth at 100 µM: -15%
[7]
  growth at 10 µM: 19.6%
[8]
  growth at 0.01 µM: 104%
[9]
  growth at 0.01 µM: 100%
[10]
  growth at 0.01 µM: 95%
[11]
  growth at 1 µM: 99%
[12]
  growth at 1 µM: 93%
[13]
  growth at 10 µM: -55%

## c1ccc2[nH]c(-c3ccc(Nc4nc(N5CCCCC5)nc(N5CCOCC5)n4)cc3)nc2c1
[1]; read-out: GI50
  GI50: 2230 nM
[1]; [14]
  CC50: > 100 µM
[1]; read-out: TGI
  TGI: 6.58 µM
[1]; read-out: pGI50 (converted)
  GI50: 2240 nM
[1]; [15]
  CC50: > 100 µM
[1]; read-out: pTGI (converted)
  TGI: 6.61 µM
[2]; read-out: GI50
  GI50: 1860 nM
[2]; read-out: LC50
  LC50: 8.27 µM
[2]; read-out: TGI
  TGI: 3.92 µM
[2]; read-out: pGI50 (converted)
  GI50: 1860 nM
[2]; read-out: pLC50 (converted)
  LC50: 8.32 µM
[2]; read-out: pTGI (converted)
  TGI: 3.89 µM
[3]; read-out: GI50
  GI50: 2100 nM
[3]; [14]
  CC50: > 100 µM
[3]; read-out: TGI
  TGI: 16.9 µM
[3]; read-out: pGI50 (converted)
  GI50: 2090 nM
[3]; [15]
  CC50: > 100 µM
[3]; read-out: pTGI (converted)
  TGI: 17 µM
[4]; read-out: GI50
  GI50: 808 nM
[4]; [14]
  CC50: > 100 µM
[4]; read-out: TGI
  TGI: 3280 nM
[4]; read-out: pGI50 (converted)
  GI50: 813 nM
[4]; [15]
  CC50: > 100 µM
[4]; read-out: pTGI (converted)
  TGI: 3310 nM
[5]
  growth at 0.1 µM: 93%
[6]
  growth at 100 µM: -26%
[7]
  growth at 10 µM: 22.5%
[8]
  growth at 0.01 µM: 103%
[9]
  growth at 0.01 µM: 97%
[10]
  growth at 0.01 µM: 94%
[11]
  growth at 1 µM: 101%
[12]
  growth at 1 µM: 93%
[13]
  growth at 10 µM: -63%

## Clc1ccc(-c2nc(Nc3ccc(-c4nc5ccccc5[nH]4)cc3)nc(N3CCOCC3)n2)cc1
[1]; read-out: GI50
  GI50: 257 nM
[1]; read-out: TGI
  TGI: 0.682 µM
[1]; read-out: pGI50 (converted)
  GI50: 257 nM
[1]; read-out: pTGI (converted)
  TGI: 0.676 µM
[2]; read-out: GI50
  GI50: 305 nM
[2]; read-out: TGI
  TGI: 1.07 µM
[2]; read-out: pGI50 (converted)
  GI50: 302 nM
[2]; read-out: pTGI (converted)
  TGI: 1.07 µM
[3]; read-out: GI50
  GI50: 1750 nM
[3]; read-out: TGI
  TGI: 3.25 µM
[3]; read-out: pGI50 (converted)
  GI50: 1740 nM
[3]; read-out: pTGI (converted)
  TGI: 3.24 µM
[4]; read-out: GI50
  GI50: 222 nM
[4]; read-out: TGI
  TGI: 450 nM
[4]; read-out: pGI50 (converted)
  GI50: 224 nM
[4]; read-out: pTGI (converted)
  TGI: 447 nM
[5]
  growth at 0.1 µM: 92%
[6]
  growth at 100 µM: -27%
[7]
  growth at 10 µM: -89.9%
[8]
  growth at 0.01 µM: 96%
[9]
  growth at 0.01 µM: 100%
[10]
  growth at 0.01 µM: 96%
[11]
  growth at 1 µM: 40%
[12]
  growth at 1 µM: 2%
[13]
  growth at 10 µM: -71%
